# Measurements pooled from the literature.
# CDK9: Cyclin-dependent kinase 9 (CDK9, Homo sapiens, UniProt P50750)
# CDK9 with cyclin T1: Cyclin-dependent kinase 9, with cyclin T1 (CDK9, Homo sapiens, UniProt P50750)
SMILES,target,test,test system,conditions,measurement,value
C[C@]1(O)CCCN(c2nc(Nc3ccc(S(=O)(=O)N[C@H]4CC[C@H](CN5CCN(c6ccc(C7CCC(=O)NC7=O)cc6F)CC5)CC4)cc3F)ncc2C(F)(F)F)C1 (stereo partly drawn),CDK9,"binding, competition with immobilised ligand",,1 µM,remaining binding,95%
CC#CC(=O)N1CCC[C@H]1c1nc(-c2ccc(C(=O)Nc3ccccn3)cc2)c2c(N)nccn12,CDK9,"enzyme activity, inhibitor",,1 µM,inhibition,0%
COc1ccc2[nH]c3c4[nH]c5ccc(OC)cc5c4c4c(c3c2c1)C(=O)NC4=O,CDK9,binding,,1 µM,remaining binding,58%
Cc1cc(S(=O)(=O)N[C@H]2CC[C@H](CN3CCN(c4ccc(C5CCC(=O)NC5=O)cc4F)CC3)CC2)ccc1Nc1ncc(C(F)(F)F)c(N2CCC[C@](C)(O)C2)n1 (stereo partly drawn),CDK9,"binding, competition with immobilised ligand",,1 µM,remaining binding,78%
CC(C)(C)c1cnc(CSc2cnc(NC(=O)C3CCN(C(=O)CCCCN4Cc5cc6c(cc5C4)C(=O)N(C4CCC(=O)NC4=O)C6=O)CC3)s2)o1 (stereo not drawn),CDK9,"protein level, degrader, western blot",TC-71,25 nM,inhibition,80.1%
COc1ccc2oc(-c3ccc4nc(N)oc4c3)c/c(=N\c3ccccc3NC(=O)CCN)c2c1,CDK9 with cyclin T1,binding,,1 µM,remaining binding,93%
CC(C)(C)c1cnc(CSc2cnc(NC(=O)C3CCN(C(=O)CCOCCCN4Cc5cc6c(cc5C4)C(=O)N(C4CCC(=O)NC4=O)C6=O)CC3)s2)o1 (stereo not drawn),CDK9,"protein level, degrader, western blot",TC-71,25 nM,inhibition,85.1%
CC(C)S(=O)(=O)c1ccc2nccc(Nc3ccc4sc(C5CCCC5)nc4c3)c2c1,CDK9 with cyclin T1,"enzyme activity, inhibitor",,1 µM,activity vs control,98%
CC(C)(C)c1cnc(CSc2cnc(NC(=O)C3CCN(CC(=O)NCCOCCOCCOCCNc4cccc5c4C(=O)N(C4CCC(=O)NC4=O)C5=O)CC3)s2)o1 (stereo not drawn),CDK9,"protein level, degrader, western blot",TC-71,25 nM,inhibition,36.8%
C=CC(=O)N1CCC[C@@H](n2nc(-c3ccc(Oc4ccccc4)cc3)c3c(N)ncnc32)C1,CDK9,"enzyme activity, inhibitor",,1 µM,inhibition,2%
CC(C)(C)c1cnc(CSc2cnc(NC(=O)C3CCN(C(=O)CCCCCCCN4Cc5cc6c(cc5C4)C(=O)N(C4CCC(=O)NC4=O)C6=O)CC3)s2)o1 (stereo not drawn),CDK9,"protein level, degrader, western blot",TC-71,25 nM,inhibition,94.4%
Cc1ccc(NC(=O)c2ccnc(C(F)(F)F)c2)cc1-c1cc(OCCO)nc(N2CCOCC2)c1,CDK9,binding,,1 µM,remaining binding,100%
